According to ChEMBL document CHEMBL1949561, “Synthesis and triplex-forming ability of oligonucleotides bearing 1-substituted 1H-1,2,3-triazole nucleobases” (Bioorg Med Chem, 2011):

Tests used:
Format in all cases: nucleic-acid assay
Nucleic Acid [1] = assay: Binding affinity to 5'-GCTAAAAAGAGAGAGAGATCG-3'/5'- CGATCTCTCTCTCTTTTTAGC-3' double stranded DNA assessed as melting temperature at 1.9 uM in sodium cacodylate buffer at pH 6.8 by UV spectrophotometric analysis
In short: (§1)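 Each oligonucleotide at 1.9 µM final. Absorbance at 260 nm recorded from 5 °C to 85 °C at 0.5 °C/min; Tm taken from the melting profile.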

Nucleic Acid [2] = assay: Binding affinity to 5'-GCTAAAAAGATAGAGAGATCG-3'/5'- CGATCTCTCTATCTTTTTAGC-3' double stranded DNA assessed as melting temperature at 1.9 uM in sodium cacodylate buffer at pH 6.8 by UV spectrophotometric analysis; in short: as §1
Nucleic Acid [3] = assay: Binding affinity to 5'-GCTAAAAAGACAGAGAGATCG-3'/5'- CGATCTCTCTGTCTTTTTAGC-3' double stranded DNA assessed as melting temperature at 1.9 uM in sodium cacodylate buffer at pH 6.8 by UV spectrophotometric analysis; in short: as §1
Nucleic Acid [4] = assay: Binding affinity to 5'-GCTAAAAAGAAAGAGAGATCG-3'/5'- CGATCTCTCTTTCTTTTTAGC-3' double stranded DNA assessed as melting temperature at 1.9 uM in sodium cacodylate buffer at pH 6.8 by UV spectrophotometric analysis; in short: as §1
Nucleic Acid [5] = assay: Binding affinity to 5'-GCTAAAAAGATAGAGAGATCG-3'/5'- CGATCTCTCTATCTTTTTAGC-3' double stranded DNA assessed as melting temperature at 1.5 uM in sodium phosphate buffer at pH 7 by UV spectrophotometric analysis
In short: (§2)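 UV melting of triplexes between each modified TFO and the 21-bp duplex target, in 7 mM sodium phosphate buffer (pH 7.0), 140 mM KCl and 10 mM MgCl₂. Each oligonucleotide at 1.5 µM final. Absorbance followed at 260 nm from 5 °C to 85 °C, scanned at 0.5 °C/min, to give Tm.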

Nucleic Acid [6] = assay: Binding affinity to5'-GCTAAAAAGACAGAGAGATCG-3'/5'- CGATCTCTCTGTCTTTTTAGC-3' double stranded DNA assessed as melting temperature at 1.5 uM in sodium phosphate buffer at pH 7 by UV spectrophotometric analysis; in short: as §2
Nucleic Acid [7] = assay: Binding affinity to 5'-GCTAAAAAGAAAGAGAGATCG-3'/5'- CGATCTCTCTTTCTTTTTAGC-3' double stranded DNA assessed as melting temperature at 1.5 uM in sodium phosphate buffer at pH 7 by UV spectrophotometric analysis; in short: as §2
Nucleic Acid [8] = assay: Binding affinity to 5'-GCTAAAAAGACAGAGAGATCG-3'/5'- CGATCTCTCTGTCTTTTTAGC-3' double stranded DNA assessed as change in melting temperature at 1.5 uM in sodium phosphate buffer at pH 7 by UV spectrophotometric analysis
Nucleic Acid [9] = assay: Binding affinity to 5'-GCTAAAAAGAGAGAGAGATCG-3'/5'- CGATCTCTCTCTCTTTTTAGC-3' double stranded DNA assessed as melting temperature at 1.5 uM in sodium phosphate buffer at pH 7 by UV spectrophotometric analysis; in short: as §2

Row | Tm (Nucleic Acid [1]) | Tm (Nucleic Acid [2]) | Tm (Nucleic Acid [3]) | Tm (Nucleic Acid [4]) | Tm (Nucleic Acid [5]) | Tm (Nucleic Acid [6]) | Tm (Nucleic Acid [7]) | ΔTm (Nucleic Acid [8]) | Tm (Nucleic Acid [9]) | Structure (SMILES)
1 | 17 °C | 23 °C | 29 °C | 19 °C | 17 °C | 25 °C | < 10 °C | 8 °C | < 10 °C | Cc1cn([C@H]2C[C@H](OP(=O)(O)OC[C@H]3O[C@@H](n4cc(C)c(=O)[nH]c4=O)C[C@@H]3OP(=O)(O)OC[C@H]3O[C@@H](n4cc(C)c(N)nc4=O)C[C@@H]3OP(=O)(O)OC[C@H]3O[C@@H](n4cc(C)c(=O)[nH]c4=O)C[C@@H]3OP(=O)(O)OC[C@H]3O[C@@H](n4cc(C)c(N)nc4=O)C[C@@H]3OP(=O)(O)OC[C@H]3O[C@@H](n4cc(C)c(=O)[nH]c4=O)C[C@@H]3OP(=O)(O)OC[C@H]3O[C@@H](c4cn(-c5ccccc5)nn4)C[C@@H]3OP(=O)(O)OC[C@H]3O[C@@H](n4cc(C)c(=O)[nH]c4=O)C[C@@H]3OP(=O)(O)OC[C@H]3O[C@@H](n4cc(C)c(N)nc4=O)C[C@@H]3OP(=O)(O)OC[C@H]3O[C@@H](n4cc(C)c(=O)[nH]c4=O)C[C@@H]3OP(=O)(O)OC[C@H]3O[C@@H](n4cc(C)c(=O)[nH]c4=O)C[C@@H]3OP(=O)(O)OC[C@H]3O[C@@H](n4cc(C)c(=O)[nH]c4=O)C[C@@H]3OP(=O)(O)OC[C@H]3O[C@@H](n4cc(C)c(=O)[nH]c4=O)C[C@@H]3OP(=O)(O)OC[C@H]3O[C@@H](n4cc(C)c(=O)[nH]c4=O)C[C@@H]3O)[C@@H](COP(=O)(O)O[C@H]3C[C@H](n4cc(C)c(=O)[nH]c4=O)O[C@@H]3CO)O2)c(=O)nc1N
2 | 22 °C | 21 °C | 28 °C | 45 °C | 17 °C | 25 °C | 44 °C |  | 20 °C | Cc1cn([C@H]2C[C@H](OP(=O)(O)OC[C@H]3O[C@@H](n4cc(C)c(=O)[nH]c4=O)C[C@@H]3OP(=O)(O)OC[C@H]3O[C@@H](n4cc(C)c(N)nc4=O)C[C@@H]3OP(=O)(O)OC[C@H]3O[C@@H](n4cc(C)c(=O)[nH]c4=O)C[C@@H]3OP(=O)(O)OC[C@H]3O[C@@H](n4cc(C)c(N)nc4=O)C[C@@H]3OP(=O)(O)OC[C@H]3O[C@@H](n4cc(C)c(=O)[nH]c4=O)C[C@@H]3OP(=O)(O)OC[C@H]3O[C@@H](n4cc(C)c(=O)[nH]c4=O)C[C@@H]3OP(=O)(O)OC[C@H]3O[C@@H](n4cc(C)c(=O)[nH]c4=O)C[C@@H]3OP(=O)(O)OC[C@H]3O[C@@H](n4cc(C)c(N)nc4=O)C[C@@H]3OP(=O)(O)OC[C@H]3O[C@@H](n4cc(C)c(=O)[nH]c4=O)C[C@@H]3OP(=O)(O)OC[C@H]3O[C@@H](n4cc(C)c(=O)[nH]c4=O)C[C@@H]3OP(=O)(O)OC[C@H]3O[C@@H](n4cc(C)c(=O)[nH]c4=O)C[C@@H]3OP(=O)(O)OC[C@H]3O[C@@H](n4cc(C)c(=O)[nH]c4=O)C[C@@H]3OP(=O)(O)OC[C@H]3O[C@@H](n4cc(C)c(=O)[nH]c4=O)C[C@@H]3O)[C@@H](COP(=O)(O)O[C@H]3C[C@H](n4cc(C)c(=O)[nH]c4=O)O[C@@H]3CO)O2)c(=O)nc1N
3 |  |  |  |  | 12 °C | 19 °C | < 10 °C |  | < 10 °C | Cc1cn([C@H]2C[C@H](OP(=O)(O)OC[C@H]3O[C@@H](n4cc(C)c(=O)[nH]c4=O)C[C@@H]3OP(=O)(O)OC[C@H]3O[C@@H](n4cc(C)c(N)nc4=O)C[C@@H]3OP(=O)(O)OC[C@H]3O[C@@H](n4cc(C)c(=O)[nH]c4=O)C[C@@H]3OP(=O)(O)OC[C@H]3O[C@@H](n4cc(C)c(N)nc4=O)C[C@@H]3OP(=O)(O)OC[C@H]3O[C@@H](n4cc(C)c(=O)[nH]c4=O)C[C@@H]3OP(=O)(O)OC[C@H]3O[C@@H](c4cn(Cc5ccccc5)nn4)C[C@@H]3OP(=O)(O)OC[C@H]3O[C@@H](n4cc(C)c(=O)[nH]c4=O)C[C@@H]3OP(=O)(O)OC[C@H]3O[C@@H](n4cc(C)c(N)nc4=O)C[C@@H]3OP(=O)(O)OC[C@H]3O[C@@H](n4cc(C)c(=O)[nH]c4=O)C[C@@H]3OP(=O)(O)OC[C@H]3O[C@@H](n4cc(C)c(=O)[nH]c4=O)C[C@@H]3OP(=O)(O)OC[C@H]3O[C@@H](n4cc(C)c(=O)[nH]c4=O)C[C@@H]3OP(=O)(O)OC[C@H]3O[C@@H](n4cc(C)c(=O)[nH]c4=O)C[C@@H]3OP(=O)(O)OC[C@H]3O[C@@H](n4cc(C)c(=O)[nH]c4=O)C[C@@H]3O)[C@@H](COP(=O)(O)O[C@H]3C[C@H](n4cc(C)c(=O)[nH]c4=O)O[C@@H]3CO)O2)c(=O)nc1N
4 |  |  |  |  | 15 °C | 24 °C | 12 °C |  | 15 °C | Cc1cn([C@H]2C[C@H](OP(=O)(O)OC[C@H]3O[C@@H](n4cc(C)c(=O)[nH]c4=O)C[C@@H]3OP(=O)(O)OC[C@H]3O[C@@H](n4cc(C)c(N)nc4=O)C[C@@H]3OP(=O)(O)OC[C@H]3O[C@@H](n4cc(C)c(=O)[nH]c4=O)C[C@@H]3OP(=O)(O)OC[C@H]3O[C@@H](n4cc(C)c(N)nc4=O)C[C@@H]3OP(=O)(O)OC[C@H]3O[C@@H](n4cc(C)c(=O)[nH]c4=O)C[C@@H]3OP(=O)(O)OC[C@H]3O[C@@H](c4cn(-c5cccnc5O)nn4)C[C@@H]3OP(=O)(O)OC[C@H]3O[C@@H](n4cc(C)c(=O)[nH]c4=O)C[C@@H]3OP(=O)(O)OC[C@H]3O[C@@H](n4cc(C)c(N)nc4=O)C[C@@H]3OP(=O)(O)OC[C@H]3O[C@@H](n4cc(C)c(=O)[nH]c4=O)C[C@@H]3OP(=O)(O)OC[C@H]3O[C@@H](n4cc(C)c(=O)[nH]c4=O)C[C@@H]3OP(=O)(O)OC[C@H]3O[C@@H](n4cc(C)c(=O)[nH]c4=O)C[C@@H]3OP(=O)(O)OC[C@H]3O[C@@H](n4cc(C)c(=O)[nH]c4=O)C[C@@H]3OP(=O)(O)OC[C@H]3O[C@@H](n4cc(C)c(=O)[nH]c4=O)C[C@@H]3O)[C@@H](COP(=O)(O)O[C@H]3C[C@H](n4cc(C)c(=O)[nH]c4=O)O[C@@H]3CO)O2)c(=O)nc1N
5 |  |  |  |  | < 10 °C | 21 °C | < 10 °C | 11 °C | < 10 °C | Cc1cn([C@H]2C[C@H](OP(=O)(O)OC[C@H]3O[C@@H](n4cc(C)c(=O)[nH]c4=O)C[C@@H]3OP(=O)(O)OC[C@H]3O[C@@H](n4cc(C)c(N)nc4=O)C[C@@H]3OP(=O)(O)OC[C@H]3O[C@@H](n4cc(C)c(=O)[nH]c4=O)C[C@@H]3OP(=O)(O)OC[C@H]3O[C@@H](n4cc(C)c(N)nc4=O)C[C@@H]3OP(=O)(O)OC[C@H]3O[C@@H](n4cc(C)c(=O)[nH]c4=O)C[C@@H]3OP(=O)(O)OC[C@H]3O[C@@H](c4cn(-c5ccc(C(=O)O)cc5)nn4)C[C@@H]3OP(=O)(O)OC[C@H]3O[C@@H](n4cc(C)c(=O)[nH]c4=O)C[C@@H]3OP(=O)(O)OC[C@H]3O[C@@H](n4cc(C)c(N)nc4=O)C[C@@H]3OP(=O)(O)OC[C@H]3O[C@@H](n4cc(C)c(=O)[nH]c4=O)C[C@@H]3OP(=O)(O)OC[C@H]3O[C@@H](n4cc(C)c(=O)[nH]c4=O)C[C@@H]3OP(=O)(O)OC[C@H]3O[C@@H](n4cc(C)c(=O)[nH]c4=O)C[C@@H]3OP(=O)(O)OC[C@H]3O[C@@H](n4cc(C)c(=O)[nH]c4=O)C[C@@H]3OP(=O)(O)OC[C@H]3O[C@@H](n4cc(C)c(=O)[nH]c4=O)C[C@@H]3O)[C@@H](COP(=O)(O)O[C@H]3C[C@H](n4cc(C)c(=O)[nH]c4=O)O[C@@H]3CO)O2)c(=O)nc1N
6 |  |  |  |  | 16 °C | 24 °C | < 10 °C |  | < 10 °C | Cc1cn([C@H]2C[C@H](OP(=O)(O)OC[C@H]3O[C@@H](n4cc(C)c(=O)[nH]c4=O)C[C@@H]3OP(=O)(O)OC[C@H]3O[C@@H](n4cc(C)c(N)nc4=O)C[C@@H]3OP(=O)(O)OC[C@H]3O[C@@H](n4cc(C)c(=O)[nH]c4=O)C[C@@H]3OP(=O)(O)OC[C@H]3O[C@@H](n4cc(C)c(N)nc4=O)C[C@@H]3OP(=O)(O)OC[C@H]3O[C@@H](n4cc(C)c(=O)[nH]c4=O)C[C@@H]3OP(=O)(O)OC[C@H]3O[C@@H](c4cn(-c5ccc(CO)cc5)nn4)C[C@@H]3OP(=O)(O)OC[C@H]3O[C@@H](n4cc(C)c(=O)[nH]c4=O)C[C@@H]3OP(=O)(O)OC[C@H]3O[C@@H](n4cc(C)c(N)nc4=O)C[C@@H]3OP(=O)(O)OC[C@H]3O[C@@H](n4cc(C)c(=O)[nH]c4=O)C[C@@H]3OP(=O)(O)OC[C@H]3O[C@@H](n4cc(C)c(=O)[nH]c4=O)C[C@@H]3OP(=O)(O)OC[C@H]3O[C@@H](n4cc(C)c(=O)[nH]c4=O)C[C@@H]3OP(=O)(O)OC[C@H]3O[C@@H](n4cc(C)c(=O)[nH]c4=O)C[C@@H]3OP(=O)(O)OC[C@H]3O[C@@H](n4cc(C)c(=O)[nH]c4=O)C[C@@H]3O)[C@@H](COP(=O)(O)O[C@H]3C[C@H](n4cc(C)c(=O)[nH]c4=O)O[C@@H]3CO)O2)c(=O)nc1N
